This is a sample that favours compounds with a hit; in the whole collection about 4.7% have one here.
SKN-1 inh – inhibitors of C. elegans SKN-1 | C. elegans VP596 Pgst-4::GFP/RFP ratio, acrylamide-induced, 24 h | inhibition, % at 21.8 µM | hit rate 0.49% among 360,000 | AID 624304;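 active = interference check ratio from 0.5 to 1.5 plus GFP to RFP signal ratio inhibition reaching or exceeding a fixed threshold, cut at about 30% in these data, passing the limit was not always enough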
ADAM17 inh – inhibitors of human ADAM17. recombinant ADAM17, EDANS/DABCYL FRET peptide cleavage. inhibition, % at 6.95 µM. hit rate 0.83% among 370,000. AID 720648;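 active = inhibition above the mean of compounds lying between control limits plus 3 SD, set per campaign, cut at about 8.5% in these data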;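 also: 0% = DMSO-only wells as the low control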
Target sequence (P78536 215-824 limits assumed): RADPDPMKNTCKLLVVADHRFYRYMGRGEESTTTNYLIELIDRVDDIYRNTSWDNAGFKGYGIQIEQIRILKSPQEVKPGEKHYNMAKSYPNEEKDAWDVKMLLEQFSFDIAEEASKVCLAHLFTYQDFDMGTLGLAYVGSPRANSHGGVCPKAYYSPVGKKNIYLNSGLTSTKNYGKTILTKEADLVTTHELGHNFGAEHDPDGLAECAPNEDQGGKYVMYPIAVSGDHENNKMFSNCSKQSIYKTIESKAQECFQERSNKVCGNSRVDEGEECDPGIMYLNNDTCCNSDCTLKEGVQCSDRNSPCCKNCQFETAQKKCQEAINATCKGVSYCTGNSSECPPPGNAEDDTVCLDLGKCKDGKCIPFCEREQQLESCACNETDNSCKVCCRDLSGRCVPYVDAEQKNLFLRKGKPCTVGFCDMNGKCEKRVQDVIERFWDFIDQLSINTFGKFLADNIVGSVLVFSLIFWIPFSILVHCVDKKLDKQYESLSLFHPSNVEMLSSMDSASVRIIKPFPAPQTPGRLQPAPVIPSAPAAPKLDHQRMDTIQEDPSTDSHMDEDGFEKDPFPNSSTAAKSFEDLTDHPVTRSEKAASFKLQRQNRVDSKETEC
GRIN3A LBD mod – NR3A (human) ligand-binding domain modulation; NR3A LBD differential scanning fluorimetry, Tm shift; 0% = protein alone, 100% = glycine-bound protein; Tm shift relative to glycine control, % at 25 µM; hit rate 2.5% among 340,000; AID 1259313;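 active = melting temperature shift of at least 10% of the positive control shift, at one fixed dose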
MPTP block – blocks calcium-induced mitochondrial swelling | isolated mouse mitochondria, Ca2+ swelling absorbance, 30 min | inhibition, % at 10 µM | hit rate 1.4% among 360,000 | AID 602449;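 active = inhibition of 50% or more, scaled per plate between neutral and stimulator controls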;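 also: 0% = DMSO wells given calcium and 100% = 1 mM EGTA wells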
MT1-MMP act inh – inhibitors of human MT1-MMP activation | P50281 | HT1080 RFP-PRO-GFP cells, GFP/RFP ratio fluorescence, overnight; percent of plate control window, DMSO zero | GFP/RFP ratio change, % at 20 µM | hit rate 0.061% among 360,000 | AID 651647;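 active = GFP/RFP ratio change of at least 30% with cell ATP level not reduced by more than half and red fluorescence within 50% of control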
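Assay system: HT1080 RFP-PRO-GFP cells. Benchmarks: DMSO vehicle wells and RFP-L50D-GFP reporter cell wells. Times: overnight cell settling, then overnight compound exposure, 37 °C, 5% CO2. Compound: 20 µM single dose, 1% DMSO. Read-out basis: GFP/RFP fluorescence ratio.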
ADAM10 inh – inhibitors of human ADAM10 | inhibition, % at 7 µM | recombinant ADAM10, EDANS/DABCYL FRET peptide cleavage, 3 h | AID 720582 | O14672 | hit rate 0.62% among 370,000;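 active = inhibition above a per-campaign cutoff equal to the mean of compounds falling between control-based bounds plus 3 SD, cut at about 20% in these data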;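 also: 0% = DMSO wells while the 100% control is not disclosed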
ADAM10 confirm – confirmation of inhibitors of human ADAM10 | AID 743208 | ADAM10 QFRET peptide cleavage, EDANS fluorescence | shares compounds with ADAM10 inh | inhibition, % at 6.95 µM | hit rate 1% among 2,100;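 active = inhibition above about 20% chosen separately for each screening run, limit read from the data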;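 also: 0% = DMSO wells and 100% = marimastat wells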
ADAM17 ctr – ADAM17 inhibition, counter-screen for ADAM10 exosite hits. shares compounds with ADAM10 inh. ADAM17 QFRET peptide cleavage, EDANS fluorescence. inhibition, % at 6.95 µM. hit rate 0.5% among 2,100. AID 743214;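 active = mean triplicate inhibition above the solvent-only control wells' mean plus 3 SD, cut at about 12% in these data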;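 also: 0% = DMSO wells and 100% = marimastat wells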
An asterisk follows results filed as active; i = inactive; / = no result given.

SMILES	SKN-1 inh	ADAM17 inh	GRIN3A LBD mod	MPTP block	MT1-MMP act inh	ADAM10 inh	ADAM10 confirm	ADAM17 ctr
COc1cccc(C2NC(=S)N(Cc3ccc(F)cc3)C(C)=C2C(C)=O)c1 (configuration not stated)	/	3.3	/	/	/	7.0	/	/
COc1ccccc1N1C(=O)C(Cl)=C(Nc2ccccc2O)C1=O	-2.2	7.5	-3.6	5.6	-42.3	21.9*	14.1	5.4
COc1cc2nc(N(CCCN(C)C)C(=O)c3ccc(S(=O)(=O)N4CCc5ccccc5C4)cc3)sc2cc1OC	-0.5	1.9	1.4	29.8	-1.8	-3.7	/	/
O=C(CCN1C(=O)/C(=C/c2ccc3c(c2)OCO3)SC1=S)Nc1ccc(C(=O)O)cc1	-10.4	-6.4	3.5	0.9	-0.2	0.4	/	/
COc1cc(C(C)=O)ccc1OCC(O)CN(CCO)Cc1ccccc1 (configuration not stated)	-12.5	-7.3	0.9	-0.2	1.0	-4.3	/	/
Cc1cccc(NC(=O)c2nc[nH]c2C(=O)N[C@@H](CCCCNC(=O)OC(C)(C)C)C(=O)OC(C)(C)C)c1	3.7	12.3*	-8.6	0.8	-9.7	32.6*	11.4	3.3
Cc1ccc(Cn2cc(CN3[C@H](c4ccccc4)COc4cc(Br)ccc4S3(=O)=O)nn2)cc1	/	8.4	/	/	/	20.6*	5.8	1.8
O=C(C(c1ccccc1)N1CCOCC1)N1CCOCC1 (configuration not stated)	15.4	1.8	-1.0	1.5	0.2	3.2	/	/
O=S(=O)(Nc1cccc(-c2ccc(N3CCCCCC3)nn2)c1)c1ccc(C(F)(F)F)cc1	4.1	7.5	4.8	-0.2	7.0	24.1*	5.6	2.6
CC(C)(C)N(Cc1ccccc1)C(=O)CSc1ncn[nH]1	-2.4	4.1	-2.4	-1.1	-0.6	4.5	/	/
Cc1ccc(O)c(-c2cc(C(=O)NCc3ccncc3)[nH]n2)c1	3.9	1.1	0.1	-0.3	8.4	7.6	/	/
Cc1ccc(N2CC(C(=O)Nc3nnc(SCC(N)=O)s3)CC2=O)cc1 (configuration not stated)	1.6	0.0	-2.2	0.1	-0.3	80.6*	1.0	-0.6
COC(=O)c1ccc(C(=O)OC)c(NC(=O)CSc2n[nH]c(N)n2)c1	4.9	-10.5	0.1	-1.8	2.0	-20.6	/	/
CCCn1c(-c2ccccc2)nc2c(=O)n(C)c(=O)[nH]c21	8.1	-77.8	-1.2	12.4	4.6	-295.4	/	/
CC(=O)N(/N=C1\Sc2ccccc2C1=O)c1ccccc1C	39.6*	2.3	-1.9	3.1	-23.0	76.5*	0.9	0.5
O=C(Nc1nc2c(F)cccc2s1)C1CC1	11.3	-1.2	1.7	-3.3	-0.5	-14.4	/	/
CSc1nc(O)c(C(c2cccc([N+](=O)[O-])c2)c2c(O)nc(SC)[nH]c2=O)c(=O)[nH]1	-3.1	-1.5	1.5	-0.2	3.1	81.1*	-0.9	-0.5
CC(=O)Nc1ccc(OCc2cccc([N+](=O)[O-])c2)cc1	18.1	0.9	-1.3	-0.7	0.7	-2.4	/	/
C[C@]12C(=O)N(c3ccc(Br)cc3)C(=O)N1[C@@H]1c3ccccc3OC[C@@H]1[C@H]2c1ccccc1	5.2	8.2	-0.6	0.7	-4.7	22.7*	6.6	1.1
CCN(CC)S(=O)(=O)c1cccc(-c2nn(-c3ccccc3)cc2/C=C(\C#N)C(=O)NCc2ccco2)c1	3.7	-1.2	2.1	0.7	9.8	-4.8	/	/
Cc1ccccc1NC(=S)NCCc1c[nH]c2ccccc12	-0.9	0.0	-10.0	2.2	0.7	-0.7	/	/
CC(C)NC(=O)c1onc(CSc2cccc3ccccc23)c1C(=O)O	-6.0	-3.9	-6.8	2.8	3.8	85.5*	-0.8	0.6
CC(C)(C)c1cc(CP(=O)(c2ccccc2)c2ccccc2)cc(C(C)(C)C)c1O	0.3	5.2	-4.5	-1.2	-15.2	24.5*	2.1	1.1
CC(C)(C)OC(=O)NCCC(=O)N/N=C/c1cccc2cccnc12	-7.4	-4.4	0.2	1.2	1.5	-16.2	/	/
CCC(C(=O)Oc1c(C(C)C)cccc1C(C)C)c1ccccc1 (configuration not stated)	20.3	5.3	2.1	-3.0	-1.6	79.3*	-0.8	-0.3
SMILES	SKN-1 inh	ADAM17 inh	GRIN3A LBD mod	MPTP block	MT1-MMP act inh	ADAM10 inh	ADAM10 confirm	ADAM17 ctr
COc1ccc(N2CCN(C(=O)c3ccc(C(C)(C)C)cc3)CC2)cc1	-15.1	-4.5	3.0	-0.9	3.3	88.5*	0.7	0.4
COc1cccc(NC(=O)CN2C(=O)CSc3ccc(S(=O)(=O)N4CCC(C)CC4)cc32)c1	7.5	3.3	-4.1	1.2	-5.2	20.6*	2.6	1.3
CCOc1ccc(NC(=O)Cc2nnc(SCC(=O)N3CCOCC3)n2C)cc1	-18.4	-4.9	4.6	-0.4	0.8	-7.0	/	/
Nc1cnnc(N/N=C\c2ccccc2)c1Cl	14.2	-216.4	0.2	1.3	-0.8	i	/	/
C=C[C@@H]1c2ccccc2N(S(=O)(=O)c2ccc(C)cc2)[C@H](c2ccc(OC(C)=O)cc2)C1(C#N)C#N	-1.9	6.2	-2.7	1.1	-8.8	23.1*	2.8	2.0
Cc1nc(SCc2nc3ccc(Br)cc3[nH]2)c2oc3ccccc3c2n1	-2.4	-0.5	-0.6	44.4	-3.3	-3.2	/	/
O=C(Nc1ccnn1C1CCN(Cc2ccc(OC(F)F)cc2)CC1)C1CCCC1	-5.4	-6.8	2.2	-0.4	4.7	-9.0	/	/
O=C(O)c1cc(N/N=C/c2c(O)ccc3ccccc23)ccc1Cl	10.0	-1.2	8.3	0.4	-0.8	-2.4	/	/
CC(=O)Oc1ccc2ccccc2c1C(NC(=O)Cc1ccccc1)c1ccc(Cl)cc1 (configuration not stated)	6.9	8.6	0.5	32.4	-39.4	22.1*	6.8	1.9
CCOC(=O)Nc1nc(-c2ccccc2)c(C(=O)c2ccc(Cl)cc2)s1	-1.7	6.8	-5.0	4.5	9.8	21.1*	8.0	2.5
Cc1ccc(NC(=O)CSc2ncnc3ccccc23)cc1S(=O)(=O)N1CCOCC1	-0.2	0.1	0.9	24.0	-17.1	-6.0	/	/

Assay outcomes as filed in PubChem.
